Data reported in ChEMBL document CHEMBL1152541, “Staurosporine tethered peptide ligands that target cAMP-dependent protein kinase (PKA): optimization and selectivity profiling” (Bioorg Med Chem, 2009).
*1 amine or outer side, *2 acyl side, *3 side chain or, on linkers, in order; H or OH if unused. Where a SMILES comes first, the peptide text is derived from it. Bridges are numbered along the chain shown (N, C = ends). [ ]: non-standard residue; d: D form. The star is where a group is joined. Staurosporine = CO[C@@H]1[C@H](N(C)*)C[C@H]2O[C@]1(C)n1c3ccccc3c3c4c(c5c6ccccc6n2c5c31)C(=O)NC4; Suc = O=C(CCC(=O)[*:2])[*:1]; Dap = NC[C@H](N)C(=O)O; βAla = NCCC(=O)O

Tests used:
[1] = system: Mast/stem cell growth factor receptor Kit (Homo sapiens), P10721 [D816V]; assay: Binding affinity to human KIT D816V mutant at 500 nM by cell-based competition binding assay relative to control in presence of DTT
Method in brief: (§1)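 Competition binding screen (Ambit) across a panel of 90 kinases, scoring test ligand displacement of each kinase's binding relative to control. The screen ran under reducing conditions with 7.5 mM DTT.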

[2] = target: T1, Activin receptor type-1B (Homo sapiens) (UniProt P36896); assay: Binding affinity to human ACVR1B at 500 nM by cell-based competition binding assay relative to control in presence of DTT
T1 sequence (whole entry): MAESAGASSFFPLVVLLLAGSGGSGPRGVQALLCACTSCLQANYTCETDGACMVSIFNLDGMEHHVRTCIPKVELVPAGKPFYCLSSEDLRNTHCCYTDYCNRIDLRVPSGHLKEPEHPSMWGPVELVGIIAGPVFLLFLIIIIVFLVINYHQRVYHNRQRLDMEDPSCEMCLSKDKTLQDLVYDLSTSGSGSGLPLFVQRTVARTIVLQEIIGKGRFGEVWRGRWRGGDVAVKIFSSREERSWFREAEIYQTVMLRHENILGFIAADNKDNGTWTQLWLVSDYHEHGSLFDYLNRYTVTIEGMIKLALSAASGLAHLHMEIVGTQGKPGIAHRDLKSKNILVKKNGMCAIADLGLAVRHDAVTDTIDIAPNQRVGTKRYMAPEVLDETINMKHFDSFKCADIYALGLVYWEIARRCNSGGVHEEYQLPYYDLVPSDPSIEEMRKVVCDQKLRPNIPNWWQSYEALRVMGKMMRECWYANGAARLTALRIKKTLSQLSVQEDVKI
Method in brief: (§2)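 Kinase binding profiling ran on a commercial (Ambit) competitive binding screen against a panel of 90 kinases. The screen used reducing conditions with 7.5 mM DTT. To withstand the DTT, the bivalent ligand was tested as its amide isostere, with the disulfide replaced. A staurosporine derivative carrying a 3 β-alanine linker was run as the reference compound.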

[3] = target: Mitogen-activated protein kinase 14 (Homo sapiens) (UniProt Q16539); assay: Binding affinity to human p38alpha at 500 nM by cell-based competition binding assay relative to control in presence of DTT
Chain of Mitogen-activated protein kinase 14 (Homo sapiens) (Q16539 whole entry): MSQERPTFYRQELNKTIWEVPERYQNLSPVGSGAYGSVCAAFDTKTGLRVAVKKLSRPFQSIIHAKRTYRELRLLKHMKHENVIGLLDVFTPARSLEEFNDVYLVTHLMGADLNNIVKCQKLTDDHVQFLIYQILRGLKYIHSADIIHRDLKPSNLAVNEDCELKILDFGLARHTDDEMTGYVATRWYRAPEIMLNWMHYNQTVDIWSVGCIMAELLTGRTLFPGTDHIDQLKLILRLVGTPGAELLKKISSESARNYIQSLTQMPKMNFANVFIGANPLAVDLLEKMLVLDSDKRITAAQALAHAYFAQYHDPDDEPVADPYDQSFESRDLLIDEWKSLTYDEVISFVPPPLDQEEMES

[4] = target: Glycogen synthase kinase-3 beta (Homo sapiens) (UniProt P49841); assay: Ratio of compound to staurosporine binding affinity to human GSK3-beta in presence of DTT
Chain of Glycogen synthase kinase-3 beta (Homo sapiens) (P49841 whole entry, looked up): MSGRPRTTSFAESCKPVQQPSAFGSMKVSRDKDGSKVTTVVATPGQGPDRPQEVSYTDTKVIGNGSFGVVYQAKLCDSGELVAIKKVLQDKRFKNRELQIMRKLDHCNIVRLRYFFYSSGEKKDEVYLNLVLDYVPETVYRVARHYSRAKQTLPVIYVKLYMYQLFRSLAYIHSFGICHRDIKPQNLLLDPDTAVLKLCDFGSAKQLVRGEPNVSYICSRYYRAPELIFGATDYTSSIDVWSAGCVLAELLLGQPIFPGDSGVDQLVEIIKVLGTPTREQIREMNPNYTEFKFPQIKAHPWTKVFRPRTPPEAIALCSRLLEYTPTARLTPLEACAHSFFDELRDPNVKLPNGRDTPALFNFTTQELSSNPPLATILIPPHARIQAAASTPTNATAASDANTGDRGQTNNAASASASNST

[5] = target: RAC-alpha serine/threonine-protein kinase (Homo sapiens) (UniProt P31749); assay: Binding affinity to human AKT1 at 500 nM by cell-based competition binding assay relative to control in presence of DTT; method in brief: as §2
Chain of RAC-alpha serine/threonine-protein kinase (Homo sapiens) (P31749 whole entry, canonical isoform): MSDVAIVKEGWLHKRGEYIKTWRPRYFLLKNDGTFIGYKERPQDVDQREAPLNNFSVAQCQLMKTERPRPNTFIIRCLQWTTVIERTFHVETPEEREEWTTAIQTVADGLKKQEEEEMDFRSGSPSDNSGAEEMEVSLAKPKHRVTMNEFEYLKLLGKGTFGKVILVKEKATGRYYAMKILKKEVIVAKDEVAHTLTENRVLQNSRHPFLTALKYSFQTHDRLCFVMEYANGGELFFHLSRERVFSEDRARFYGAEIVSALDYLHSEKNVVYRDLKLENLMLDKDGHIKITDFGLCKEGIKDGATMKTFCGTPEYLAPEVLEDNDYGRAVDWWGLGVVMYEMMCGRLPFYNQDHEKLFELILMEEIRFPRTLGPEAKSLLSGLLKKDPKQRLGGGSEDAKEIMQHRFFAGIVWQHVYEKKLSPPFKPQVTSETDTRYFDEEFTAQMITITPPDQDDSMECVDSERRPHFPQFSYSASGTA

[6] = target: Phosphatidylinositol 4,5-bisphosphate 3-kinase catalytic subunit alpha isoform (Homo sapiens) (UniProt P42336); assay: Binding affinity to human PIK3Calpha at 500 nM by cell-based competition binding assay relative to control in presence of DTT
[7] = target: Phosphatidylinositol 4-phosphate 3-kinase C2 domain-containing subunit beta (Homo sapiens) (UniProt O00750); assay: Binding affinity to human PIK3C2beta at 500 nM by cell-based competition binding assay relative to control in presence of DTT
[8] = target: Fibroblast growth factor receptor 2 (Homo sapiens) (UniProt P21802); assay: Binding affinity to human FGFR2 at 500 nM by cell-based competition binding assay relative to control in presence of DTT
Method in brief: (§3)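 Commercial (Ambit) competitive kinase-binding panel of 90 kinases measured the binding profile. Run under reducing conditions of 7.5 mM DTT. Binding is expressed relative to control.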

[9] = target: T2, Protein kinase C epsilon type (Homo sapiens) (UniProt Q02156); assay: Binding affinity to human PRKCepsilon at 200 nM by cell-based competition binding assay relative to control in presence of DTT
T2 sequence (whole entry): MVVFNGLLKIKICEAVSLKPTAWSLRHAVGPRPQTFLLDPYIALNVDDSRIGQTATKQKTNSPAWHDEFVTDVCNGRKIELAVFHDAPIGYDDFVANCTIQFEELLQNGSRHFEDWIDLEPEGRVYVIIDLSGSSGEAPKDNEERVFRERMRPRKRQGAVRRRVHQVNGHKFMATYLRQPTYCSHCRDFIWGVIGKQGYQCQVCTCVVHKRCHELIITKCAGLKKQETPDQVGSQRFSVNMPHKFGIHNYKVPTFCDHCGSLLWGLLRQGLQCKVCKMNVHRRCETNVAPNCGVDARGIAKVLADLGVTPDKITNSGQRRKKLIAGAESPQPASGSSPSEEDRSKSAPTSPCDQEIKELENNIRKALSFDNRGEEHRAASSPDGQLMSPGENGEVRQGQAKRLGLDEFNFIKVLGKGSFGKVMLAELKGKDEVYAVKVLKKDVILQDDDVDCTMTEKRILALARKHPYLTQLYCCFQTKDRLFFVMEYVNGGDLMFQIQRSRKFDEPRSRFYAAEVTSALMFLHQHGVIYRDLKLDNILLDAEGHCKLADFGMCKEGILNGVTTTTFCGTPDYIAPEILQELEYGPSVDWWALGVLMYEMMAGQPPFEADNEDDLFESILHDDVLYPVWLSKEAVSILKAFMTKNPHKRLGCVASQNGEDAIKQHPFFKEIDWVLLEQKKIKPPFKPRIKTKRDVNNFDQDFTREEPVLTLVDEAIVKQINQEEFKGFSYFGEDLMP

[10] = target: Serine/threonine-protein kinase PAK 4 (Homo sapiens) (UniProt O96013); assay: Binding affinity to human PAK4 at 200 nM by cell-based competition binding assay relative to control in presence of DTT
Chain of Serine/threonine-protein kinase PAK 4 (Homo sapiens) (O96013 whole entry, looked up): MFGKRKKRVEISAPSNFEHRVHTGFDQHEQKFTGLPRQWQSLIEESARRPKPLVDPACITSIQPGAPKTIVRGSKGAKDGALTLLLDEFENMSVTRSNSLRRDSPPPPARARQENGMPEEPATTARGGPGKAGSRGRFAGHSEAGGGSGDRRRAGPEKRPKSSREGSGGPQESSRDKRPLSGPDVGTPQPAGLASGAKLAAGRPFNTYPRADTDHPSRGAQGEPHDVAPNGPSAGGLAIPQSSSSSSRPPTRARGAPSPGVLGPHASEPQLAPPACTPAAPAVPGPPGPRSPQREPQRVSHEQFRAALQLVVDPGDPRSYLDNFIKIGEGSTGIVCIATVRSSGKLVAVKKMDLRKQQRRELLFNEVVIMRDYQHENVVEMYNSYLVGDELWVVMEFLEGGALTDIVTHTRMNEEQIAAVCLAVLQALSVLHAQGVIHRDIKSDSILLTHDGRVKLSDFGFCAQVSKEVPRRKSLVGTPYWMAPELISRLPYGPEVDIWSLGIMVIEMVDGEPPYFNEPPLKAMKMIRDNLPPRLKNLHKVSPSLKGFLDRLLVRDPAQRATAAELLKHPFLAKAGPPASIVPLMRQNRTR

[11] = target: Atypical kinase COQ8A, mitochondrial (Homo sapiens) (UniProt Q8NI60); assay: Binding affinity to human ADCK3 at 200 nM by cell-based competition binding assay relative to control in presence of DTT; method in brief: as §2
[12] = target: Epidermal growth factor receptor (Homo sapiens) (UniProt P00533); assay: Binding affinity to human EGFR at 200 nM by cell-based competition binding assay relative to control in presence of DTT; method in brief: as §3
Chain of Epidermal growth factor receptor (Homo sapiens) (P00533 whole entry): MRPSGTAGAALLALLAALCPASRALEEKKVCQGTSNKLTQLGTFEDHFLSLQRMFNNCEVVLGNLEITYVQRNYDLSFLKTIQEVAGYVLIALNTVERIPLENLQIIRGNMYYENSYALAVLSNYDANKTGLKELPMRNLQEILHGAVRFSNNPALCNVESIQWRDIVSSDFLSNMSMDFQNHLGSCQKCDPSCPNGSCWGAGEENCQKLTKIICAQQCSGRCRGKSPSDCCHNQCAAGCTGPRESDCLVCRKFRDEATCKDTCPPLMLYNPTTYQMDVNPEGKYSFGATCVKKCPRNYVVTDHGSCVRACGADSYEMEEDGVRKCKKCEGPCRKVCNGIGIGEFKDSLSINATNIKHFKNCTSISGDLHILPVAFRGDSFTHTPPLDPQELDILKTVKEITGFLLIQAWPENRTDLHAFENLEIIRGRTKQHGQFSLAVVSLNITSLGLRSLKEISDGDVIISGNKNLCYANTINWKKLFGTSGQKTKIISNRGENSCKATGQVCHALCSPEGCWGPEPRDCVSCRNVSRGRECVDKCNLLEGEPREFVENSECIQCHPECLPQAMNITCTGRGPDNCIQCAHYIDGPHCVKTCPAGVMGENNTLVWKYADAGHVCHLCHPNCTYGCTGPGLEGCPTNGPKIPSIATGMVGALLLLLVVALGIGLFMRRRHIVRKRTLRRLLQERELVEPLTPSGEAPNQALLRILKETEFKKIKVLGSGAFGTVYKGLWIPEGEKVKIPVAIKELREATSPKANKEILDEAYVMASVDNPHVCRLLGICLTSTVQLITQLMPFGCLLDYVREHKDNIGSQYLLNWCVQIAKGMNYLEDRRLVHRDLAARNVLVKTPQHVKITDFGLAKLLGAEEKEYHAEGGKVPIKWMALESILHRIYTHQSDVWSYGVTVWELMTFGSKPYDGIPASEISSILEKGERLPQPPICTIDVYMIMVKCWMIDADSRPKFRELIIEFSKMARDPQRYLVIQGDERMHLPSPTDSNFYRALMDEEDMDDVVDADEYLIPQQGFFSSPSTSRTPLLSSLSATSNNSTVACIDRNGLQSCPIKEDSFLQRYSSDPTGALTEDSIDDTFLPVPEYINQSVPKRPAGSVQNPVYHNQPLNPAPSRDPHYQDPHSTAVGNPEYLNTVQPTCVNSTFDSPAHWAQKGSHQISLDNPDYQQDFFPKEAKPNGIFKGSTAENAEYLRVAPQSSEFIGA

[13] = target: Mast/stem cell growth factor receptor Kit (Homo sapiens) (UniProt P10721); assay: Binding affinity to human KIT at 200 nM by cell-based competition binding assay relative to control in presence of DTT; method in brief: as §1
[14] = target: Vascular endothelial growth factor receptor 2 (Homo sapiens) (UniProt P35968); assay: Binding affinity to human VEGFR2 at 50 nM by cell-based competition binding assay relative to control in presence of DTT
Chain of Vascular endothelial growth factor receptor 2 (Homo sapiens) (P35968 whole entry): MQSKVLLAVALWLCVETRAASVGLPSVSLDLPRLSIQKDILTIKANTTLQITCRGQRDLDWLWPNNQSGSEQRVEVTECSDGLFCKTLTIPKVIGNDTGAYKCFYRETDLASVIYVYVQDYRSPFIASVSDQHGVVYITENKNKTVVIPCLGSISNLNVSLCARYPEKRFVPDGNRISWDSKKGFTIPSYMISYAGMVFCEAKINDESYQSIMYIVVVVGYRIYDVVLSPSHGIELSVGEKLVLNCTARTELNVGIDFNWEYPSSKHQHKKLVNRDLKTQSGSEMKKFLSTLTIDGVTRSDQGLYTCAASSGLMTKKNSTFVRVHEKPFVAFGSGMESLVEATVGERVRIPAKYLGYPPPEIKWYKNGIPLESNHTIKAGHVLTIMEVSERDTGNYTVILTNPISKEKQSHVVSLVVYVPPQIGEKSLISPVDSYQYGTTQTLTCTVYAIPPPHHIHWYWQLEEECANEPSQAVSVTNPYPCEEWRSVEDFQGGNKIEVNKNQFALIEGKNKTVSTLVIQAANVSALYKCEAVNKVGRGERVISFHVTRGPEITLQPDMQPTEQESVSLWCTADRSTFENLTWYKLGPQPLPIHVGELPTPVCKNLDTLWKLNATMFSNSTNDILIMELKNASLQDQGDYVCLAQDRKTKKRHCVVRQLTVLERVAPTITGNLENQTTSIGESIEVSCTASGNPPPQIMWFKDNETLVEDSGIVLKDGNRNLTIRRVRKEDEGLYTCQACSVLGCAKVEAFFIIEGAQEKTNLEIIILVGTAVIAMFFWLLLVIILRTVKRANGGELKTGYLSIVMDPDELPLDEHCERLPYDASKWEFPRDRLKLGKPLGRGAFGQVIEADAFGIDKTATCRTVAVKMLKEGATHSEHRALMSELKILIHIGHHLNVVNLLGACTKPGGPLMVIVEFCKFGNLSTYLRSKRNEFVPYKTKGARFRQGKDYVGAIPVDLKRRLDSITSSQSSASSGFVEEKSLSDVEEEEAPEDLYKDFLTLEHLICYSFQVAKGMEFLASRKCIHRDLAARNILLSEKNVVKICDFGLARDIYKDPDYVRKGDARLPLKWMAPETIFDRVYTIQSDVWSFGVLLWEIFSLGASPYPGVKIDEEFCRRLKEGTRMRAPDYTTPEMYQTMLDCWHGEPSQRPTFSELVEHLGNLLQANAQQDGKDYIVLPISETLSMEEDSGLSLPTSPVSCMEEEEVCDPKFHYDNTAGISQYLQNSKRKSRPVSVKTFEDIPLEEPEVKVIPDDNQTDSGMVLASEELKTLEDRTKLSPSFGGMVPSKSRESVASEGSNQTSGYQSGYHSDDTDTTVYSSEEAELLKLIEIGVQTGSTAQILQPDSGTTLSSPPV

[15] = target: Mitogen-activated protein kinase 3 (Homo sapiens) (UniProt P27361); assay: Binding affinity to human ERK1 at 50 nM by cell-based competition binding assay relative to control in presence of DTT; method in brief: as §3
Chain of Mitogen-activated protein kinase 3 (Homo sapiens) (P27361 whole entry): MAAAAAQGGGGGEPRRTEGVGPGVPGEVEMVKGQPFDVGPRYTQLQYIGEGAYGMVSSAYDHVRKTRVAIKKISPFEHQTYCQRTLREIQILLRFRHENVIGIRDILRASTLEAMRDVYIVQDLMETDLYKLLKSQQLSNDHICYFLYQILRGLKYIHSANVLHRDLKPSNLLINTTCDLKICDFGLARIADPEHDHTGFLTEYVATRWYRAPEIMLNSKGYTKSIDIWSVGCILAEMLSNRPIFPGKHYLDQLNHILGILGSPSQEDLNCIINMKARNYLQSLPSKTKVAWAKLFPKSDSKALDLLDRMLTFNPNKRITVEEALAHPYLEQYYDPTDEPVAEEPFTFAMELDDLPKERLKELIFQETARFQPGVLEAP

## CO[C@@H]1[C@H](N(C)C(=O)CCC(=O)NCCC(=O)NCCC(=O)NCCC(N)=O)C[C@H]2O[C@]1(C)n1c3ccccc3c3c4c(c5c6ccccc6n2c5c31)C(=O)NC4
[1]
  Activity: 1%
[2]
  Activity: 87%
[3]
  Activity: 93%
[4]
  Selectivity ratio: 7
[5]
  Activity: 100%
[6]
  Activity: 100%
[7]
  Activity: 98%
[8]
  Activity: 27%

## CO[C@@H]1[C@H](N(C)C(=O)CCC(=O)NCCC(=O)NCCC(=O)NCCC(=O)NCCC(=O)NCCC(=O)NCCC(=O)NCCC(=O)N[C@H]2CSSC[C@@H](C(=O)NCC(N)=O)NC(=O)CNC(=O)[C@H](Cc3ccccc3)NC(=O)[C@H](C(C)C)NC(=O)[C@H](CCCNC(=N)N)NC(=O)[C@H](Cc3ccccc3)NC(=O)[C@H](C(C)C)NC2=O)C[C@H]2O[C@]1(C)n1c3ccccc3c3c4c(c5c6ccccc6n2c5c31)C(=O)NC4 ({Staurosporine-Suc-βAla-βAla-βAla-βAla-βAla-βAla-βAla}-CVFRVFGCG-NH2; disulfide 1-8)
[9]
  Activity: 0%
[10]
  Activity: 40%
[11]
  Activity: 96%
[12]
  Activity: 96%
[13]
  Activity: 39%

## CO[C@@H]1[C@H](N(C)C(=O)CCC(=O)NCCC(=O)NCCC(=O)NCCC(=O)NCCC(=O)NCCC(=O)NCCC(=O)NCCC(=O)N[C@H]2CNC(=O)C[C@@H](C(N)=O)NC(=O)CNC(=O)[C@H](Cc3ccccc3)NC(=O)[C@H](C(C)C)NC(=O)[C@H](CCCNC(=N)N)NC(=O)[C@H](Cc3ccccc3)NC(=O)[C@H](C(C)C)NC2=O)C[C@H]2O[C@]1(C)n1c3ccccc3c3c4c(c5c6ccccc6n2c5c31)C(=O)NC4 ({Staurosporine-Suc-βAla-βAla-βAla-βAla-βAla-βAla-βAla}-[Dap]VFRVFGD-NH2; lactam 1-8)
[14]
  Activity: 91%
[15]
  Activity: 100%
